In paper PMC9417066 (Nanoscale Advances, 2021):

Experiments:
[1] = Solubility in pure water at room temperature; type: physicochemical; conditions: for solubility: water; for Soluble or not at R.T.: room temperature
[2] = Storage modulus / gel forming of peptide gel with PBS; type: physicochemical
TEM of peptide hydrogel = type: physicochemical; conditions: 6 mg ml^-1 peptide, hydrogel with PBS, 1% phosphotungstic acid stain
Summary of the method: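 Peptide was dissolved in pure water at 6 mg ml−1, then 10× PBS was added to give at most 1× PBS. The resulting hydrogel was dropped onto a copper grid and the excess blotted with filter paper. It was negatively stained with 1% phosphotungstic acid for 15 s, air-dried and imaged by transmission electron microscopy.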

[3] = tested on: gastric or colon submucosal layer; assay: Mucosal elevation by submucosal injection; type: in vivo; conditions: 0.5 ml of 1% w/v PRVDP9 or 10 mg ml^-1 sodium hyaluronate, rabbit, 30 min

| Molecule | solubility [1] [mg/mL] | Soluble or not at R.T. ([1]; 1% w/v) | Gel forming ([2]; 1% w/v peptide) | Soluble or not at R.T. ([1]; 2% w/v) | Gel forming ([2]; 2% w/v peptide) | further results |
| --- | --- | --- | --- | --- | --- | --- |
| CC(=O)N[C@@H](CCCNC(=N)N)C(=O)N[C@@H](C)C(=O)N[C@@H](CC(=O)O)C(=O)N[C@@H](C)C(=O)N[C@@H](CCCNC(=N)N)C(=O)N[C@@H](C)C(=O)N[C@@H](CC(=O)O)C(=O)N[C@@H](C)C(=O)N[C@@H](CCCNC(=N)N)C(=O)N[C@@H](C)C(=O)N[C@@H](CC(=O)O)C(=O)N[C@@H](C)C(=O)N[C@@H](CCCNC(=N)N)C(=O)N[C@@H](C)C(=O)N[C@@H](CC(=O)O)C(=O)N[C@@H](C)C(N)=O [RADA16, AC-RADARADARADARADA-NH2, reference compound] | < 30 | – | – | – | – | Concentration of peptide solution at which it self-assembled into a gel ([2]; peptide solution, without triggering): 3 % w/v |
| Ac-PKIEIKIEP-NH2 [PKIEP9, AC-PKIEIKIEP-amide] | – | Yes | No | – | – | Soluble or not at R.T. ([1]; 0.5% w/v): Yes; Gel forming ([2]; 0.5% w/v peptide): No |
| Ac-PKLDLKLDP-NH2 [PKLDP9, AC-PKLDLKLDP-amide] | – | Yes | No | Yes | No | – |
| Ac-PKVEVKVEP-NH2 [PKVEP9, AC-PKVEVKVEP-amide] | ≥ 40 | Yes | Yes | Yes | Yes | – |
| Ac-PRIDIRIDP-NH2 [PRIDP9, AC-PRIDIRIDP-amide] | – | Yes | No | Yes | No | – |
| Ac-PRVDVRVDP-NH2 [PRVDP9, AC-PRVDVRVDP-NH2] | ≥ 40 | Yes | Yes | Yes | Yes | Nanostructure by TEM (TEM of peptide hydrogel): formed a dense nanofiber scaffold; Solubility (comparison, in words) [1]: superior solubility as compared with PRVD9; Gel forming when mixed with PBS (vial turned upside down) ([2]; 1%, 2%, 3% w/v in pure water, 10× PBS added to not exceed 1×, stand 10 seconds): good gel-forming ability; Storage modulus of peptide gel (in words) ([2]; 3% w/v peptide, gel with PBS, recorded at 1 Hz): almost equivalent to that of 2.5% w/v RADA; HE staining of colonic mucosa after submucosal injection [3]: showed a bulge, and the cavity was evenly filled with red-stained self-assembling peptides |
| Ac-PRVEVRVEP-NH2 [PRVEP9, Ac-PRVEVRVEP-amide] | – | No | – | – | – | Soluble or not at R.T. ([1]; 0.5% w/v): No |
| Ac-RVDVRVDV-NH2 [RVDV8, AC-RVDVRVDV-NH2] | < 30 | – | – | – | – | – |
| Ac-VRVDVRVDV-NH2 [VRVDV9, AC-VRVDVRVDV-NH2] | < 30 | – | – | – | – | – |
